A short description of this test: LL 47 lung fibroblast growth inhibition, concentration-response, selectivity test for endothelial growth inhibitor program, cellular, luminescent ATP readout (AID 821).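 Further: 100% = median of untreated cell-only wells and 0% = no luminescence.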 As to conditions: LL 47 lung fibroblast viability, ATP luminescence; at 20 µM (top of the series). The gist of the method: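 Assay system: LL 47 human lung fibroblast cells | Amount: 1,150 cells/well | Schedule: 72 h exposure, 37 °C | Measured by: CellTiter-Glo luminescence | Measure: Percent viability relative to untreated wells, EC50 via 4-parameter fit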

Activity calls are given as the source filed them.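 How the source made its calls: active means compounds whose fitted half-maximal concentration for reducing fibroblast viability is 100 µM or lower; inactive means the rest.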

By viability is commonly meant a read-out of living cells in per cent, often relative to untreated cells. Regarding `CCCc1cc(C(=O)Cc2ccc(F)cc2)c(O)cc1O`, the viability is 96.5% (inactive).
The result for `O=C(COc1ccc(Cl)cc1)Nc1ccccc1C(=O)NCc1ccco1` reads 82.7% (inactive); that for `CCOc1ccc(OCc2ccc(C(=O)NCC3CCCO3)o2)cc1` (centres undefined), 109% (inactive).
Consider `CC1=C(C(=O)OC2CCCCCCC2)C(c2cc3c(cc2Br)OCO3)CC(=O)N1` (centres undefined), for which the viability was 82.2% (inactive).
As to `COc1ccc2nc(NC(=O)CSC3=NCCS3)sc2c1`, the viability is 110% (inactive).
With `COc1ccc(Cl)c(N2CCN(CCCNC(=O)Nc3ccc(C)cc3)CC2)c1`, the viability is 84.9% (inactive).
Regarding `COC(=O)c1ccccc1NC(=O)c1cc(-c2cccs2)on1`, the viability was 90.8% (inactive).
For the molecule `O=[N+]([O-])c1cccnc1N1CCC(c2cc(-c3cccc(C(F)(F)F)c3)n[nH]2)CC1`, the viability is 102% (inactive).
The result for `COCCCNC(=O)c1ccc2c(=O)n(Cc3ccc4c(c3)OCO4)c(=S)[nH]c2c1` reads 106% (inactive).
In the case of `Cc1ccc(-n2c(SCC(=O)Nc3ccc4c(c3)OCO4)nnc2-c2ccccn2)cc1`, the viability was 103% (inactive).
Regarding `COc1cc(/C=c2\s/c(=C(/C#N)C(=O)N3CCCC3)n(-c3ccccc3)c2=O)ccc1O`, the viability is 104% (inactive).
Then `O=S(=O)(Nc1cccnc1)c1ccc(C2CCCCC2)cc1`, with 100% (inactive); and `CCn1c(Cc2ccc(OC)cc2)nnc1SCC(=O)Nc1cccc(C(=O)OC)c1`, with 96.9% (inactive).
`Cc1cc(NC(=O)c2cccc(S(=O)(=O)N3CC(c4ccccc4)CC3=O)c2)no1` (centres undefined): the viability is 98.4% (inactive).
`O=C(CCN1CCN(Cc2ccccc2)CC1)Nc1ccc(OCc2ccccc2)cc1`: the viability is 97.3% (inactive).
As to `Cc1ccc(-c2nnc(N3CCN(C(=O)CSc4ncn[nH]4)CC3)c3ccccc23)cc1`, the viability was 102% (inactive).
As to `O=C(/C=C/NNC(=O)c1ccccc1)c1ccccc1`, the viability was 93.2% (inactive).
The result for `COc1ccc(O)c(-c2cc(-c3cccc(Br)c3)n[nH]2)c1` reads 86.3% (inactive); that for `O=C(Nc1ccc2nn(-c3ccccc3)nc2c1)c1ccc2c(c1)OCO2`, 121% (inactive); that for `COc1ccc2[nH]c(=O)c(CN(C3CCCCC3)C(c3nnnn3Cc3ccco3)C(C)C)cc2c1` (centres undefined), 83.2% (inactive).
Consider `Clc1ccc(Cn2cc(/C=N/n3cnnc3)c3ccccc32)c(Cl)c1`, for which the viability is 99% (inactive).
With `Cc1cccc(NC(=O)c2cc(NC(=O)c3ccco3)ccc2N2CCCCC2)c1`, the viability is 82.5% (inactive).
With `Cc1ccc(C(=O)Nc2ncc(Cc3ccccc3)s2)o1`, the viability is 103% (inactive).
Regarding `O=C(COc1nc2ccccc2nc1N1CCOCC1)N1CCc2ccccc21`, the viability is 95.5% (inactive).
For the molecule `CCc1ccc2[nH]c(=O)c(CN(Cc3ccccc3)C(=O)Nc3ccccc3OC)cc2c1`, the viability is 88.9% (inactive).
Turning to `Cc1ccc(S(=O)(=O)c2c(C)nn(C(C)(C)C)c2OC(=O)c2ccc(Br)o2)cc1`, the viability was 103% (inactive).
Turning to `CCOc1ccc2nc(NC(=O)CN3CCC(n4nnc5cc(F)ccc54)CC3)sc2c1`, the viability is 82.7% (inactive).
As to `Cc1cccc(-c2nnc(NC(=O)c3ccc(Cl)cc3)o2)c1`, the viability is 87.4% (inactive).
Then `Cc1ccccc1-n1ncc2c([N+](=O)[O-])cc([N+](=O)[O-])cc21`, with 90.7% (inactive); and `O=C(Nc1ccccc1)c1cccc(-c2nnc(-c3ccccc3)o2)c1`, with 102% (inactive); and `CCCCC(=O)Nc1ccc(C(=O)Nc2ccc(S(=O)(=O)N3CCCC3)cc2)cc1`, with 104% (inactive).
On to `N=C1C(c2nc(-c3ccc(Cl)cc3)cs2)=C(O)CN1CCCN1CCOCC1`, for which the viability was 118% (inactive).
Consider `COc1cc2c(N3CCOCC3)cc(O)c(CC(=O)Nc3ccccc3)c2cc1OC`, for which the viability was 95.9% (inactive).
In the case of `COc1ccccc1NC(=O)CC1C(=O)NCCN1C(=O)Nc1ccc(Cl)c(Cl)c1` (centres undefined), the viability was 82.4% (inactive).
With `CC1CC(C)(C)CC2(C1)NC(=S)N(c1ccccc1)N2` (centres undefined), the viability is 109% (inactive).
Turning to `O=c1[nH]c(=O)n(Cc2ccccc2)c2nc(-c3ccco3)cc(C(F)(F)F)c12`, the viability was 81% (inactive).
Turning to `O=C1C2C3C=CC(CO)(O3)C2C(=O)N1c1ccccc1-c1ccccc1` (centres undefined), the viability was 91.7% (inactive).
In the case of `Cc1cccc(-c2nc(CN3CCCC(C(=O)NC4CCC(C)CC4)C3)c(C)o2)c1` (centres undefined), the viability is 85.4% (inactive).
The result for `Cc1cc(C)c2c(c1)SC1=NC(c3ccccc3)(C(F)(F)F)NC(=O)N12` (centres undefined) reads 102% (inactive); that for `CCC(C)NC(=O)c1c(N)n(/N=C/c2cccnc2)c2nc3ccccc3nc12` (centres undefined), 104% (inactive).
Turning to `Cc1ccc(S(=O)(=O)c2c(C)nn(C(C)(C)C)c2OC(=O)c2ccco2)cc1`, the viability was 108% (inactive).
`O=C(Nc1cccc(-c2nnc(-c3ccccc3)o2)c1)c1ccc(Br)o1`: the viability is 118% (inactive).
Regarding `CCOC(=O)c1cc2c(N)c(C(=O)c3cc(C#N)c(SC)nc3C)sc2nc1C`, the viability was 101% (inactive).
As to `CCCOc1ccc(-c2nc(C#N)c(NCCCn3ccnc3)o2)cc1`, the viability was 90.9% (inactive).
In the case of `Cn1c(=O)c2cc(NCc3ccccc3)nnc2n(C)c1=O`, the viability was 100% (inactive).
Consider `Cc1oc(-c2ccccc2F)nc1CN1CCC(C(=O)NCCC2=CCCCC2)CC1`, for which the viability is 83.4% (inactive).
As for `Cc1cc(C(=O)Nc2nc3ccc(S(C)(=O)=O)cc3s2)c(C)o1`, the viability was 92.9% (inactive).
Take `C=CCn1c(O)c(C2=c3ccccc3=NC2=O)s/c1=N/c1nccs1`: the viability is 88% (inactive).
For the molecule `CC(Nc1nc(N2CCN(S(C)(=O)=O)CC2)nc2ccccc12)c1ccccc1` (centres undefined), the viability is 92.9% (inactive).
For `COc1ccc(CCC(=O)N2CCN(C3CCCCC3)CC2)cc1`, the viability was 95.1% (inactive).
As to `CCOc1ccc2nc(NC(=O)CSc3nc4c(c(=O)n(C)c(=O)n4C)n3C(C)C)sc2c1`, the viability was 102% (inactive).
For `OCCNc1nc2ccccc2n1-c1ncnc2sc3c(c12)CCC3`, the viability is 91.9% (inactive).
For `COc1cccc(-c2nnc(Nc3nc4c(F)cccc4s3)o2)c1`, the viability was 84.7% (inactive).
Then `Cc1cc(=O)[nH]c2ccc(Cl)cc12`, with 102% (inactive); and `COc1ccccc1N1CCN(C(=O)c2ccc(Br)s2)CC1`, with 103% (inactive); and `Cc1cccc(NC(=O)c2sc3nc4c(c(-c5cccs5)c3c2N)CN(C)CC4)c1`, with 86.7% (inactive).
In the case of `Oc1ccc2oc3c(c2c1/C=N/n1cnnc1)CCCC3`, the viability is 99.5% (inactive).
Regarding `COc1ccc(-c2cn3c(C)c(C(=O)Nc4cccc(NC(C)=O)c4)sc3n2)cc1`, the viability was 109% (inactive).
Then `Cc1occc1-c1nnc(SCC(=O)NCc2cccs2)n1-c1ccc(F)cc1`, with 99.1% (inactive); and `Cc1ccc(C(=O)Nc2ncc(Cc3ccc(F)cc3)s2)o1`, with 117% (inactive).
Regarding `Cc1cccc(C)c1N1CCN(c2ccc3nnc(C(F)(F)F)n3n2)CC1`, the viability is 81.7% (inactive).
On to `CCN(CC)c1cc(C)c2cc(NC(=O)c3ccc(Br)o3)ccc2n1`, for which the viability was 93% (inactive).
Take `COc1ccc(-c2nnc(SCCc3ccccc3)n2N)cc1`: the viability was 113% (inactive).
Regarding `CCOc1ccc(-c2n[nH]c(C)c2Oc2ccc(OC)cc2)c(O)c1`, the viability is 93.9% (inactive).
`COC(=O)/C(=C\Nc1ccc(Cl)cc1Cl)NC(=O)c1ccc(Cl)cc1Cl`: the viability is 96% (inactive).
Take `CCOC(=O)c1sc(NC(=O)CSc2nnnn2-c2ccc(C)c(C)c2)nc1C`: the viability was 83.3% (inactive).
Turning to `Cn1cc(SCC(=O)Nc2nc3ccccc3s2)c2ccccc21`, the viability was 82.4% (inactive).
As to `Nc1c(C(=O)NCc2ccc(F)cc2)c2nc3ccccc3nc2n1CCCN1CCOCC1`, the viability was 85.7% (inactive).
With `Brc1cccc(-c2nnc3sc(CNC4CCCC4)cn23)c1`, the viability was 96.9% (inactive).
For the molecule `COC(=O)CSc1nc2ccc(NC(=O)CSc3nnnn3Cc3ccccc3)cc2s1`, the viability was 108% (inactive).
For the molecule `CC1=C(C)CS(=O)N(S(=O)(=O)c2ccccc2)C1` (centres undefined), the viability is 86.9% (inactive).
As for `Cc1cc(Cl)ccc1OCCCC(N)=O`, the viability was 95% (inactive).
On to `COc1cc(-c2nnc(COc3ccc4cc(Br)ccc4c3)o2)cc(OC)c1OC`, for which the viability is 127% (inactive).
Regarding `CCOc1ccc(NC(=S)Nc2ccc(C)c([N+](=O)[O-])c2)cc1`, the viability was 121% (inactive).
For `C/C(CC1CC2=C(CC1(C)C)C(C)(C)CCC2)=N\NC(N)=S` (centres undefined), the viability was 87.7% (inactive).
Turning to `Cc1nn(C)c(C)c1NC(=O)CSc1nc(C2CC2)nc2c1cnn2-c1ccccc1`, the viability was 108% (inactive).
Then `Cc1ccc(C(C#N)c2ccc(C(=O)c3ccc(F)cc3)cc2)cc1` (centres undefined), with 97.1% (inactive); and `N#CCc1nc2c3c4c(sc3ncn2n1)CCCC4`, with 102% (inactive).
For the molecule `Cc1cc(/C=C2\C(=N)N3C(SCc4ccccc4)=NSC3=NC2=O)c(C)n1Cc1ccccc1`, the viability is 92.2% (inactive).
As to `CCn1c2c(c3cc(Br)ccc31)CCC/C2=N\O`, the viability is 85.2% (inactive).
Turning to `CC1CCc2sc3nc(N4CCN(CCO)CC4)n4ncnc4c3c2C1` (centres undefined), the viability was 96.4% (inactive).
For the molecule `Brc1ccccc1OCCCn1cnc2ccccc21`, the viability is 111% (inactive).
Then `CN1CCN(c2ccccc2NC(=O)c2ccc(-c3ccc(Cl)cc3Cl)o2)CC1`, with 88.2% (inactive).
Consider `C=CCn1c(SCC(=O)NC(=O)NCc2ccco2)nc2sc(CC)cc2c1=O`, for which the viability is 87.4% (inactive).
